Tests used:
[1] = target: T1, M. tuberculosis ICL1 (Mycobacterium tuberculosis, UniProt P9WKK7); assay: 1H NMR assay of ICL1-catalysed turnover of DL-isocitrate; type: biochemical; details: for single concentration inhibition of ICL1: 100 μM inhibitor, 190 nM ICL1, 1 mM DL-isocitrate, 5 mM MgCl2
T1 sequence (P9WKK7 1-428): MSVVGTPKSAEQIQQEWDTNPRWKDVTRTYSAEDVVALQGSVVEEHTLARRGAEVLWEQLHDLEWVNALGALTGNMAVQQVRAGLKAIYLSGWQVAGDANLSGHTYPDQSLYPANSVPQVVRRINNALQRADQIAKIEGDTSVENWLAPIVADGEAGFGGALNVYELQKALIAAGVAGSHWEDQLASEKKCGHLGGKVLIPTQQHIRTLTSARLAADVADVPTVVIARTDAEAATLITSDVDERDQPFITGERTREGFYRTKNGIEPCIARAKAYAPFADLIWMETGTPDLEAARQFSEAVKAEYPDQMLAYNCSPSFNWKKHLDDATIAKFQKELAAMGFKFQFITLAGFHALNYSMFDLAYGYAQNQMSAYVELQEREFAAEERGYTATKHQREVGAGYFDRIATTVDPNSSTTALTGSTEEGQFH
Summary of the method: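 Recombinant ICL1 from E. coli BL21(DE3), purified by His-trap and gel filtration. Reactions in 50 mM Tris-D11 pH 7.5, 90% H2O/10% D2O at 300 K. 1H spectra with excitation-sculpting water suppression every ~1.3 min track the isocitrate decrease and the succinate singlet at 2.3 ppm. Initial rates from 15–20 min; inhibitors at varied concentrations; triplicates; IC50 by 3-parameter sigmoid fit.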

[2] = target: T1, M. tuberculosis ICL1; assay: 1H NMR ICL1 enzyme kinetics; type: biochemical; details: methylisocitrate as substrate, 190 nM ICL1, 5 mM MgCl2
[3] = tested on: ICL1; details: DL-isocitrate as substrate, LDH assay; cited from earlier work

CCOC(=O)c1ccc(CC(=O)c2oc3cc(O)ccc3c2C)o1 [Compound 29]
IC50 [1]: > 100 µM
single concentration inhibition of ICL1 [1]: significantly inhibited ICL1

C[C@](CC(=O)O)(C(=O)O)[C@H](O)C(=O)O [methylisocitrate]
substrate concentration above which substrate inhibition was observed [2]: exceeded 1 mM

O=C(O)CC[N+](=O)[O-] [3-Nitropropionate, reference compound]
single concentration inhibition of ICL1 [1]: most potent inhibitor

CCOC(=O)c1cc2cc(CC(=O)c3ccc(O)cc3O)ccc2o1 [Compound 38]
IC50 [1]: > 100 µM
single concentration inhibition of ICL1 [1]: significantly inhibited ICL1

O=C(O)CC(C(=O)O)C(O)C(=O)O (racemic) [DL-isocitrate, DL-Isocitrate]
Km [3]: 190 µM
kcat [3]: 5.24 s^–1

COC(=O)C=CC(=O)c1ccc(OC)cc1 [Methyl-4-(4-methoxyphenyl)-4-oxobut-2-enoate, reference compound]
single concentration inhibition of ICL1 [1]: weakest of the four tested

Reference: article PMC6072051 (MedChemComm, 2017)
